Drawing on ChEMBL document CHEMBL4373666, “Piperidine carbamate peptidomimetic inhibitors of the serine proteases HGFA, matriptase and hepsin” (Medchemcomm, 2019), this text covers IC50 for 16 molecules.

The IC50 is the midpoint of a concentration-inhibition curve.

Molecules are shown by their SMILES. Some results are limits rather than exact numbers.

The target of assay [1] is T1, Hepatocyte growth factor activator serine protease (Homo sapiens, UniProt Q04756).
T1 sequence (Q04756 whole entry): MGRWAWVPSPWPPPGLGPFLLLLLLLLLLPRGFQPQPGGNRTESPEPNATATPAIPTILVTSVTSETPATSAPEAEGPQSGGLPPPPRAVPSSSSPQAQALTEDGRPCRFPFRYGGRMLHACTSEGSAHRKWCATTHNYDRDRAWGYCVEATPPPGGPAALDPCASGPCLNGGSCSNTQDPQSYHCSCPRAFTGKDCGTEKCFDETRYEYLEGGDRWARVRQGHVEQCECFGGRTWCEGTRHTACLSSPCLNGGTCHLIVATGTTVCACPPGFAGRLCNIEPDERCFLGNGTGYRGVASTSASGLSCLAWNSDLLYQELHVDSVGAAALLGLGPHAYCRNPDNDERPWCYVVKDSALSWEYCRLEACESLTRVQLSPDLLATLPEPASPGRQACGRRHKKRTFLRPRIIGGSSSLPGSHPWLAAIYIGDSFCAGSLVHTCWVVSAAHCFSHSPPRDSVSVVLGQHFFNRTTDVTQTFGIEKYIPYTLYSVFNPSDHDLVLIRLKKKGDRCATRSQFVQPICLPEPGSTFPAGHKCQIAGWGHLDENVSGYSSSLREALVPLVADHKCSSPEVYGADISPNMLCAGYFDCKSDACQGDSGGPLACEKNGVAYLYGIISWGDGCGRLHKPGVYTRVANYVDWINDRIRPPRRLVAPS
Kind of assay: Inhibition of recombinant HGFA serine protease domain (unknown origin) using Boc-QLR-AMC as substrate preincubated for 30 mins followed by substrate addition by fluorescence based assay. In outline:
(§1)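 Fluorogenic kinetic protease assay: Boc-QLR-AMC substrate for HGFA, Boc-QAR-AMC for hepsin. Each inhibitor was tested at eleven concentrations, pre-incubated with the protease, and then substrate was added. Release of fluorescent product was followed kinetically over one hour, and IC50 was taken from the concentration-dependent inhibition of proteolysis.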

Assay [2] concerns the target T2, Suppressor of tumorigenicity 14 protein (Homo sapiens, UniProt Q9Y5Y6).
T2 sequence (Q9Y5Y6 whole entry): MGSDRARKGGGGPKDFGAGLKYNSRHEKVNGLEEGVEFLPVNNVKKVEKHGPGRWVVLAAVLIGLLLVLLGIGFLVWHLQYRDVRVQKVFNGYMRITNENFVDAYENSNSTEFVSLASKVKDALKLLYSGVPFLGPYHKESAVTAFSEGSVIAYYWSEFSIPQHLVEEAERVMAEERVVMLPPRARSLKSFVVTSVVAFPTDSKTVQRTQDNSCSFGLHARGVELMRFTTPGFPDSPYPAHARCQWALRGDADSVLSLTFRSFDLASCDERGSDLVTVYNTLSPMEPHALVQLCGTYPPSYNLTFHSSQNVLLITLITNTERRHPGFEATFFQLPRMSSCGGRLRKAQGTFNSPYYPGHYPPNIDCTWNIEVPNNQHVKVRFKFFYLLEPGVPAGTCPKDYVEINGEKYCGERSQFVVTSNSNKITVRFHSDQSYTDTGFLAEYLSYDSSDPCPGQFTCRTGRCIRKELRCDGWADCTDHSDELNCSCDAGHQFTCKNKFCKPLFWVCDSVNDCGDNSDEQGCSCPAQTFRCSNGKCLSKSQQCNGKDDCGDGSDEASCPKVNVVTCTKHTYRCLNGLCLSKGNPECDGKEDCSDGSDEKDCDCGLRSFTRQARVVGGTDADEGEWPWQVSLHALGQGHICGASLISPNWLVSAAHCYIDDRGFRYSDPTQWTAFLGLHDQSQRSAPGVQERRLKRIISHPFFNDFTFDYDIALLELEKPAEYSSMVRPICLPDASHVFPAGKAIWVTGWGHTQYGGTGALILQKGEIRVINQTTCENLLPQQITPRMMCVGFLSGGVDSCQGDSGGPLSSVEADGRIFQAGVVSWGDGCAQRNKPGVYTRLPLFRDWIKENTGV
Kind of assay: Inhibition of recombinant human N-terminal met-His6-tagged matriptase catalytic domain (Gly596 to Val855 residues) expressed in Escherichia coli using Boc-QAR-AMC as substrate preincubated for 30 mins followed by substrate addition by fluorescence based assay.

A further assay addresses Serine protease hepsin (Homo sapiens, UniProt P05981). Kind of assay: Inhibition of recombinant human C-terminal 10-His tagged hepsin (Arg45 to Leu417) expressed in mouse myeloma cells using Boc-QAR-AMC as substrate preincubated for 30 mins followed by substrate addition by fluorescence based assay. A digest of the protocol: as §1
Another assay addresses Prothrombin (Homo sapiens, UniProt P00734). Kind of assay: Inhibition of recombinant thrombin (unknown origin) using D-Phe-Pip-Arg-pNA as substrate preincubated for 30 mins followed by substrate addition by chromogenic assay.
In a further assay the target is Coagulation factor X (Homo sapiens, UniProt P00742). Kind of assay: Inhibition of recombinant factor Xa (unknown origin) using Bz-Ile-Glu-Gly-Arg-pNA as substrate preincubated for 30 mins followed by substrate addition by chromogenic assay.
Sequence of Coagulation factor X (P00742 41-179 limits assumed): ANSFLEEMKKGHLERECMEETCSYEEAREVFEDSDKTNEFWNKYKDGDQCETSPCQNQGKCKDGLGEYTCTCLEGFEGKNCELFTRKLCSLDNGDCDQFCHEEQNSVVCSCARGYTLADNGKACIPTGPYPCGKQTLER
Sequence of Coagulation factor X (P00742 235-488 limits assumed): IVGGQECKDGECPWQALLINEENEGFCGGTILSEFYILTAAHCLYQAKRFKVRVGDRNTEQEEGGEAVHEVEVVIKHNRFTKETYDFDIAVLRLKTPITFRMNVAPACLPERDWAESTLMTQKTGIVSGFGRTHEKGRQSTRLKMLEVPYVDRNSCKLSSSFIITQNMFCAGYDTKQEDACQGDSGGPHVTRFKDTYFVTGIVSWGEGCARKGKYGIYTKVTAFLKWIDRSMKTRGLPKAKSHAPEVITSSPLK

Sequence of Serine protease hepsin (P05981 1-162 limits assumed): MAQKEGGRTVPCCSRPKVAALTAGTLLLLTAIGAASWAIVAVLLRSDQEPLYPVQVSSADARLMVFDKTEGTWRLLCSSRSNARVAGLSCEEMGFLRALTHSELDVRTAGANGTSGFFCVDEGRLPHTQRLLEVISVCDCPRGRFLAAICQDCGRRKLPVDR
Sequence of Serine protease hepsin (P05981 163-417 limits assumed): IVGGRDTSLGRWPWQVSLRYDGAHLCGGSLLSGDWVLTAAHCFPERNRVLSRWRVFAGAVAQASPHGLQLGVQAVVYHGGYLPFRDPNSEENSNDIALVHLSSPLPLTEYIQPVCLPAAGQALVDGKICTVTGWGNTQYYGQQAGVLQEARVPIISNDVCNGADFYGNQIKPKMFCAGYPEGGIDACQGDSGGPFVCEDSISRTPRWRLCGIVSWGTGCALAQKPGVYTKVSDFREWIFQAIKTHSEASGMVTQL

Turning to `N=C(N)c1cccc(C[C@H](NS(=O)(=O)c2ccc3ccccc3c2)C(=O)N2CCN(C(=O)NCc3ccc(Br)cc3)CC2)c1`, the values for the IC50 (in assay [1]; in assay [2]; at Serine protease hepsin) were 30 µM, 8.4 µM and 0.09 µM, respectively.
With `CC1CN(CC2CCN(Cc3ccccc3)CC2)C(=O)N(c2cccc(C(=N)N)c2)C1` (configuration not stated), the half-maximal inhibitory concentration (IC50) in assay [1] came out at 20 µM; at Prothrombin, 11.6 µM; in assay [2], 3.2 µM; at Coagulation factor X, 0.38 µM; at Serine protease hepsin, 1.9 µM.
For the molecule `CC(C)c1cc(C(C)C)c(S(=O)(=O)N[C@@H](Cc2cccc(C(=N)N)c2)C(=O)N2CCN(C(=O)C3CCNCC3)CC2)c(C(C)C)c1`, the IC50 in assay [1] amounted to 11 µM; at Serine protease hepsin it was 14 µM.
In the case of `CC(C)C[C@H](NC(=O)OC1(c2ccccc2)CCNCC1)C(=O)N[C@@H](CCCNC(=N)N)C(=O)c1nc2ccccc2s1`, the half-maximal inhibitory concentration (IC50) at Prothrombin is above 20 µM.
Regarding `CC(=O)N1CCC(OC(=O)N[C@@H](CC(C)C)C(=O)N[C@@H](CCCNC(=N)N)C(=O)c2nc3ccccc3s2)CC1`, the IC50 in assay [1] was above 20 µM.
In the case of `CC(C)C[C@H](NC(=O)OC(c1ccccc1)C1CCNCC1)C(=O)N[C@@H](CCCNC(=N)N)C(=O)c1nc2ccccc2s1` (some centres not stated), the IC50 on Prothrombin and on Coagulation factor X was above 20 µM each time.
Take `CCS(=O)(=O)N1CCC(OC(=O)N[C@@H](CC(C)C)C(=O)N[C@@H](CCCNC(=N)N)C(=O)c2nc3ccccc3s2)CC1`: the IC50 (in assay [1]; at Prothrombin; on Coagulation factor X) was above 20 µM in each case.
Regarding `CC(=O)N[C@@H](CCCCN)C(=O)N[C@@H](CCC(N)=O)C(=O)N[C@@H](CC(C)C)C(=O)N[C@@H](CCCNC(=N)N)C(=O)c1nc2ccccc2s1`, on Prothrombin, the IC50 was above 20 µM.
In the case of `CC(C)C[C@H](NC(=O)OC1CCN(S(=O)(=O)c2ccccc2)CC1)C(=O)N[C@@H](CCCNC(=N)N)C(=O)c1nc2ccccc2s1`, the IC50 on Prothrombin and on Coagulation factor X was above 20 µM each time.
For `CC(C)C[C@H](NC(=O)OC1(Cc2ccccc2)CCNCC1)C(=O)N[C@@H](CCCNC(=N)N)C(=O)c1nc2ccccc2s1`, the IC50 in assay [1] is 1.2 µM; on Prothrombin, above 20 µM; in assay [2], 0.03 µM; on Coagulation factor X it was 6.5 µM; at Serine protease hepsin it was 0.0006 µM.
As to `CC(C)C[C@H](NC(=O)OC1CCN(S(=O)(=O)c2ccc([N+](=O)[O-])cc2[N+](=O)[O-])CC1)C(=O)N[C@@H](CCCNC(=N)N)C(=O)c1nc2ccccc2s1`, the IC50 in assay [1] was above 20 µM.
On to `N=C(N)NCCC[C@H](NC(=O)[C@H](CC1CCCCC1)NC(=O)OC1(c2ccccc2)CCNCC1)C(=O)c1nc2ccccc2s1`, for which the IC50 (in assay [1]; at Prothrombin) was above 20 µM each time.
Regarding `CC(=O)N1CCC(CCc2ccccc2)(OC(=O)N[C@@H](CC(C)C)C(=O)N[C@@H](CCCNC(=N)N)C(=O)c2nc3ccccc3s2)CC1`, the IC50 in assay [1] was above 20 µM.
`CC(=O)N[C@@H](CO)C(=O)N[C@@H](CCCCN)C(=O)N[C@@H](CC(C)C)C(=O)N[C@@H](CCCNC(=N)N)C(=O)c1nc2ccccc2s1`: the concentration for half-maximal inhibition (IC50) at Prothrombin was above 20 µM.
In the case of `CC(C)C[C@H](NC(=O)OC1CCN(S(=O)(=O)c2cccc(F)c2)CC1)C(=O)N[C@@H](CCCNC(=N)N)C(=O)c1nc2ccccc2s1`, the concentration for half-maximal inhibition (IC50) in assay [1] is above 20 µM.
`Cc1cc(C)c(S(=O)(=O)N2CCC(OC(=O)N[C@@H](CC(C)C)C(=O)N[C@@H](CCCNC(=N)N)C(=O)c3nc4ccccc4s3)CC2)c(C)c1`: in assay [2], the concentration for half-maximal inhibition (IC50) was above 20 µM.
